According to ChEMBL document CHEMBL1212900, “Falcipain inhibitors: optimization studies of the 2-pyrimidinecarbonitrile lead series” (J Med Chem, 2010):

How the values were obtained:
[1] = Inhibition of Plasmodium falciparum falcipain-2 expressed in Escherichia coli
Procedure, shortened: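 Recombinant E. coli-expressed, refolded enzyme at 0.25 nM in 100 mM sodium acetate pH 5.5, 500 μM CHAPS, 10 mM DTT, DMSO ≤1%. Substrate H-D-Val-Leu-Arg-AFC at 30 μM final. Inhibitor dilutions mixed with substrate, enzyme added last; fluorescence followed 1 h at room temperature. IC50 from percent activity versus concentration.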

[2] = Inhibition of Plasmodium falciparum falcipain-3 expressed in Escherichia coli
Procedure, shortened: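 Refolded recombinant enzyme from E. coli, 2 nM, in 100 mM sodium acetate pH 5.5 with 500 μM CHAPS and 10 mM DTT, DMSO up to 1%. H-D-Val-Leu-Arg-AFC at 150 μM final. Reaction started by enzyme addition; fluorescence monitored 1 h at room temperature. IC50 derived from percent activity plotted against inhibitor concentration.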

Row | Structure (SMILES) | IC50 [1] [nM] | IC50 [2] [nM]
1 | Cc1c(C(=O)NN(CC(C)C)c2nc(C#N)ncc2Br)n(C)c2ccccc12 | 4 | 311
2 | Cc1nc(-c2ccccc2)sc1C(=O)NN(CC(C)C)c1nc(C#N)ncc1Br | 406 | 999
3 | CC(C)CN(NC(=O)c1cccc(Oc2ccccc2)c1)c1nc(C#N)ncc1Br | 4 | 116
4 | CC(C)CN(NC(=O)c1cccc(-c2cncnc2)c1)c1nc(C#N)ncc1Br | < 0.5 | 12
5 | CC(C)CN(NC(=O)OC(C)(C)C)c1nc(C#N)ncc1[N+](=O)[O-] | 2 | 26
6 | Cc1nc(-c2ccc(C(F)(F)F)cc2)sc1C(=O)NN(CC(C)C)c1nc(C#N)ncc1Cl | 12 | 1540
7 | CC(C)(C)OC(=O)NN(c1nc(C#N)ncc1Br)C1CCCCC1 | 1 | 8
8 | COc1cccc2cc(C(=O)NN(CC(C)C)c3nc(C#N)ncc3Br)oc12 | 46 | 399
9 | CC(C)CN(NC(=O)c1ccc(-n2cncn2)cc1)c1nc(C#N)ncc1Br | 3 | 52
10 | CC(C)CN(NC(=O)Cc1ccc(F)cc1)c1nc(C#N)ncc1Br | 3 | 4
11 | CC(C)CN(NC(=O)c1ccnn1-c1ccccc1)c1nc(C#N)ncc1Cl | 7 | 63
12 | CC(C)(C)OC(=O)NN(Cc1ccco1)c1nc(C#N)ncc1Br | 8 | 140
13 | CC(C)CN(NC(=O)c1ccc2ccccc2n1)c1nc(C#N)ncc1Cl | 6 | 254
14 | CC(C)CN(NC(=O)C1(c2ccc(Cl)cc2)CCCCC1)c1nc(C#N)ncc1Br | 40 | 1650
15 | CC(C)CN(NC(=O)c1ccc(C(=O)c2ccccc2)cc1)c1nc(C#N)ncc1Br | 3 | 115
16 | CC(C)CN(NC(=O)c1csc(-c2ccccc2)n1)c1nc(C#N)ncc1Cl | 1.5 | 54
17 | Cc1c(C(=O)NN(CC(C)C)c2nc(C#N)ncc2Br)oc2cccnc12 | 2 | 73
18 | C[C@@H]1CCC[C@H]1N(NC(=O)OC(C)(C)C)c1nc(C#N)ncc1Br (relative stereo) | 3 | 6
19 | CC(C)CN(NC(=O)OC(C)(C)C)c1nc(C#N)ncc1C(F)(F)F | 3 | 66
20 | CC(C)CN(NC(=O)c1cc2ccccc2[nH]1)c1nc(C#N)ncc1Br | 15 | 641
21 | COc1cnc(C#N)nc1N(CC(C)C)NC(=O)OC(C)(C)C | 79 | 2390

The remaining compounds from weak to strong by IC50 [1], led by results:

Row | IC50 [1] [nM] | IC50 [2] [nM] | Structure (SMILES)
22 | 4530 |  | CC(C)CN(NC(=O)OC(C)(C)C)c1nc(Cl)ncc1C#N
23 | 40 | 1150 | Cc1cnc(C#N)nc1N(CC(C)C)NC(=O)OC(C)(C)C
24 | 28 | 1460 | CC(C)CN(NC(=O)c1ccc(-c2ccccc2)cc1)c1nc(C#N)ncc1Br
25 | 25 | 837 | Cc1oc(-c2ccccc2)cc1C(=O)NN(CC(C)C)c1nc(C#N)ncc1Br
26 | 25 | 121 | CC1(CN(NC(=O)OC(C)(C)C)c2nc(C#N)ncc2Br)CCCCC1
27 | 24 | 583 | CC(C)CN(NC(=O)OC(C)(C)C)c1nc(C#N)ncc1F
28 | 13 | 297 | CC(C)(C)OC(=O)NN(c1nc(C#N)ncc1Br)C1CCC1
29 | 12 | 204 | COc1nc(C#N)nc(N(CC(C)C)NC(=O)OC(C)(C)C)n1
30 | 8 | 85 | CC(C)(C)OC(=O)NN(CC1CCOCC1)c1nc(C#N)ncc1Br
31 | 3 | 104 | CC(C)CN(NC(=O)c1ccc(-c2ccccc2)nc1)c1nc(C#N)ncc1Br
32 | 2 | 165 | Cc1nc(-c2ccccc2)ncc1C(=O)NN(CC(C)C)c1nc(C#N)ncc1Br
33 | 1 | 126 | CC(C)CN(NC(=O)c1cnc2ccccc2c1)c1nc(C#N)ncc1Cl
34 | 1 | 154 | CC(C)CN(NC(=O)c1ccc2sccc2c1)c1nc(C#N)ncc1Br
